# Assay results from ChEMBL document CHEMBL3792373, “Anti-methicillin resistant Staphylococcus aureus activity, synergism with oxacillin and molecular docking studies of metronidazole-triazole hybrids” (Eur J Med Chem, 2016).
# Assays:
# [1] = Cytotoxicity against human THP1 cells upto 50 uM treated 3 times per week for 14 days by MTT assay; format: cell-based; details: thp-1, 336 h
# Staphylococcus aureus [2] = assay: Bactericidal activity against methicillin-resistant Staphylococcus aureus isolate 1a assessed as reduction in colony counts at 32 ug/ml after 20 hrs by pour plate method (reference value: 12.73 +/- 0.223 log10CFU/ml); format: functional
# Staphylococcus aureus [3] = assay: Bactericidal activity against methicillin-resistant Staphylococcus aureus isolate 1a assessed as reduction in colony counts at 32 ug/ml after 16 hrs by pour plate method (reference value: 12.50 +/- 0.291 log10CFU/ml); format: functional
# Staphylococcus aureus [4] = assay: Bactericidal activity against methicillin-resistant Staphylococcus aureus isolate 1a assessed as reduction in colony counts at 32 ug/ml after 4 hrs by pour plate method (reference value: 6.14 +/- 0.456 log10CFU/ml); format: functional
# Staphylococcus aureus [5] = assay: Bactericidal activity against methicillin-resistant Staphylococcus aureus isolate 1a assessed as reduction in colony counts at 32 ug/ml after 12 hrs by pour plate method (reference value: 10.12 +/- 0.428 log10CFU/ml); format: functional
# Staphylococcus aureus [6] = assay: Bactericidal activity against methicillin-resistant Staphylococcus aureus isolate 1a assessed as reduction in colony counts at 32 ug/ml after 24 hrs by pour plate method (reference value: 12.64 +/- 0.224 log10CFU/ml); format: functional
# Staphylococcus aureus [7] = assay: Bactericidal activity against methicillin-resistant Staphylococcus aureus isolate 1a assessed as reduction in colony counts at 32 ug/ml after 8 hrs by pour plate method (reference value: 8.30 +/- 0.442 log10CFU/ml); format: functional
# Staphylococcus aureus [8] = assay: Antimicrobial activity against methicillin-resistant Staphylococcus aureus isolate 13a after 24 hrs by agar plate dilution method; format: functional
# In short: (§1)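 Clinical MRSA isolates from axilla/nasal swabs, identified by mannitol salt agar, Gram stain and coagulase test. Agar plate dilution with compound series 0.03–128 µg/mL. Inoculum suspended in water to McFarland 0.5. Incubation 24 h at 37 °C. MIC read as the lowest level without white growth spots. Dilution series quality-controlled with S. aureus NCTC 6571.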
# Staphylococcus aureus [9] = assay: Antimicrobial activity against methicillin-resistant Staphylococcus aureus isolate 7a after 24 hrs by agar plate dilution method; format: functional
# In short: (§2)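 Clinical MRSA isolates, from axilla/nasal swabs and identified by mannitol salt agar, Gram stain and coagulase test. […] Inoculum adjusted to McFarland 0.5 in water. Plates incubated 24 h at 37 °C and scored for growth spots. Dilution series quality-controlled with S. aureus NCTC 6571. Combination lines used a 1:1 mixture with oxacillin.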
# Staphylococcus aureus [10] = assay: Antimicrobial activity against methicillin-resistant Staphylococcus aureus isolate 29a after 24 hrs by agar plate dilution method; format: functional; in short: as §1
# Staphylococcus aureus [11] = assay: Antimicrobial activity against methicillin-resistant Staphylococcus aureus isolate 26a after 24 hrs by agar plate dilution method; format: functional; in short: as §1
# Staphylococcus aureus [12] = assay: Antimicrobial activity against methicillin-resistant Staphylococcus aureus isolate 11a after 24 hrs by agar plate dilution method; format: functional; in short: as §1
# Staphylococcus aureus [13] = assay: Antimicrobial activity against methicillin-resistant Staphylococcus aureus isolate 17a after 24 hrs by agar plate dilution method; format: functional; in short: as §1
# Staphylococcus aureus [14] = assay: Antimicrobial activity against methicillin-resistant Staphylococcus aureus isolate 8a after 24 hrs by agar plate dilution method; format: functional; in short: as §2
# Staphylococcus aureus [15] = assay: Antimicrobial activity against methicillin-resistant Staphylococcus aureus isolate 23a after 24 hrs by agar plate dilution method; format: functional; in short: as §1
# Staphylococcus aureus [16] = assay: Antimicrobial activity against methicillin-resistant Staphylococcus aureus isolate 21a after 24 hrs by agar plate dilution method; format: functional; in short: as §1
# Staphylococcus aureus [17] = assay: Antimicrobial activity against methicillin-resistant Staphylococcus aureus isolate 1a after 24 hrs by agar plate dilution method; format: functional; in short: as §1
# Staphylococcus aureus [18] = assay: Antimicrobial activity against methicillin-resistant Staphylococcus aureus isolate 20a after 24 hrs by agar plate dilution method; format: functional; in short: as §1
# Staphylococcus aureus [19] = assay: Antimicrobial activity against methicillin-resistant Staphylococcus aureus isolate 30a after 24 hrs by agar plate dilution method; format: functional; in short: as §1
# Staphylococcus aureus [20] = assay: Antimicrobial activity against methicillin-resistant Staphylococcus aureus isolate 27a after 24 hrs by agar plate dilution method; format: functional; in short: as §1
# Staphylococcus aureus [21] = assay: Antimicrobial activity against methicillin-resistant Staphylococcus aureus isolate 9a after 24 hrs by agar plate dilution method; format: functional; in short: as §2
# Staphylococcus aureus [22] = assay: Antimicrobial activity against methicillin-resistant Staphylococcus aureus isolate 18a after 24 hrs by agar plate dilution method; format: functional; in short: as §1
# Staphylococcus aureus [23] = assay: Antimicrobial activity against methicillin-resistant Staphylococcus aureus isolate 15a after 24 hrs by agar plate dilution method; format: functional; in short: as §1
# Staphylococcus aureus [24] = assay: Antimicrobial activity against methicillin-resistant Staphylococcus aureus isolate 14a after 24 hrs by agar plate dilution method; format: functional; in short: as §1
# Staphylococcus aureus [25] = assay: Antimicrobial activity against methicillin-resistant Staphylococcus aureus isolate 4a after 24 hrs by agar plate dilution method; format: functional; in short: as §1
# Staphylococcus aureus [26] = assay: Antimicrobial activity against methicillin-resistant Staphylococcus aureus isolate 5a after 24 hrs by agar plate dilution method; format: functional; in short: as §2
# Staphylococcus aureus [27] = assay: Antimicrobial activity against methicillin-resistant Staphylococcus aureus isolate 28a after 24 hrs by agar plate dilution method; format: functional; in short: as §1
# Staphylococcus aureus [28] = assay: Antimicrobial activity against methicillin-resistant Staphylococcus aureus isolate 12a after 24 hrs by agar plate dilution method; format: functional; in short: as §1
# Staphylococcus aureus [29] = assay: Antimicrobial activity against methicillin-resistant Staphylococcus aureus isolate 2a after 24 hrs by agar plate dilution method; format: functional; in short: as §1
# Staphylococcus aureus [30] = assay: Antimicrobial activity against methicillin-resistant Staphylococcus aureus isolate 25a after 24 hrs by agar plate dilution method; format: functional; in short: as §1
# Staphylococcus aureus [31] = assay: Antimicrobial activity against methicillin-resistant Staphylococcus aureus isolate 24a after 24 hrs by agar plate dilution method; format: functional; in short: as §1
# Staphylococcus aureus [32] = assay: Antimicrobial activity against methicillin-resistant Staphylococcus aureus isolate 22a after 24 hrs by agar plate dilution method; format: functional; in short: as §1
# Staphylococcus aureus [33] = assay: Antimicrobial activity against methicillin-resistant Staphylococcus aureus isolate 6a after 24 hrs by agar plate dilution method; format: functional; in short: as §2
# Staphylococcus aureus [34] = assay: Antimicrobial activity against methicillin-resistant Staphylococcus aureus isolate 19a after 24 hrs by agar plate dilution method; format: functional; in short: as §1
# Staphylococcus aureus [35] = assay: Antimicrobial activity against methicillin-resistant Staphylococcus aureus isolate 3a after 24 hrs by agar plate dilution method; format: functional; in short: as §1
# Staphylococcus aureus [36] = assay: Antimicrobial activity against methicillin-resistant Staphylococcus aureus isolate 10a after 24 hrs by agar plate dilution method; format: functional; in short: as §1
# Staphylococcus aureus [37] = assay: Antimicrobial activity against methicillin-resistant Staphylococcus aureus isolate 16a after 24 hrs by agar plate dilution method; format: functional; in short: as §1
compound,measurement,setting,value
Cc1ncc([N+](=O)[O-])n1CCn1cc(-c2ccccc2)nn1,Activity,[1],Non-toxic
Cc1ncc([N+](=O)[O-])n1CCn1cc(CNc2ccccc2F)nn1,Activity,[1],Non-toxic
CCC(=O)OCc1cn(CCn2c([N+](=O)[O-])cnc2C)nn1,Activity,[1],Non-toxic
Cc1ncc([N+](=O)[O-])n1CCn1cc(COc2ccc(C(C)C)cc2)nn1,Activity,[1],Non-toxic
COc1cc(NCc2cn(CCn3c([N+](=O)[O-])cnc3C)nn2)cc(OC)c1,Activity,[1],Non-toxic
Cc1ncc([N+](=O)[O-])n1CCn1cc(CNCCc2ccccc2)nn1,Activity,[1],Non-toxic
Cc1ncc([N+](=O)[O-])n1CCn1cc(CNc2ccccc2Cl)nn1,Activity,[1],Non-toxic
Cc1ncc([N+](=O)[O-])n1CCn1cc(COc2ccc(C(C)(C)C)cc2)nn1,Activity,[1],Non-toxic
Cc1ncc([N+](=O)[O-])n1CCn1cc(CNc2cccc(Cl)c2Cl)nn1,Activity,[1],Non-toxic
Cc1ncc([N+](=O)[O-])n1CCn1cc(CNc2ccc(F)cc2)nn1,Activity,[1],Non-toxic
Cc1ncc([N+](=O)[O-])n1CCn1cc(COc2ccc([N+](=O)[O-])cc2)nn1,Activity,[1],Non-toxic
Cc1ncc([N+](=O)[O-])n1CCn1cc(C2(O)CCCCC2)nn1,Activity,[1],Non-toxic
Cc1ncc([N+](=O)[O-])n1CCn1cc([Si](C)(C)C)nn1,Activity,[1],Non-toxic
Cc1ncc([N+](=O)[O-])n1CCn1cc(COc2ccc(C=O)cc2)nn1,Activity,[1],Non-toxic
Cc1ncc([N+](=O)[O-])n1CCn1cc(COc2ccccc2Cl)nn1,Activity,[1],Non-toxic
Cc1ncc([N+](=O)[O-])n1CCO [METRONIDAZOLE],Activity,Staphylococcus aureus [2],8.14 log10CFU/ml
same,Activity,Staphylococcus aureus [3],8.25 log10CFU/ml
same,Activity,Staphylococcus aureus [4],5.91 log10CFU/ml
same,Activity,Staphylococcus aureus [5],8.01 log10CFU/ml
same,Activity,Staphylococcus aureus [6],8.3 log10CFU/ml
same,Activity,Staphylococcus aureus [7],6.45 log10CFU/ml
Cc1ncc([N+](=O)[O-])n1CCn1cc(CNc2cccc(Cl)c2)nn1,Activity,[1],Non-toxic
Cc1ncc([N+](=O)[O-])n1CCn1cc(COCc2ccccc2)nn1,Activity,[1],Non-toxic
Cc1ncc([N+](=O)[O-])n1CCn1cc(COC2CCCCO2)nn1 (stereo unspecified),Activity,[1],Non-toxic
Cc1ncc([N+](=O)[O-])n1CCn1cc(CNc2ccccn2)nn1,Activity,[1],Non-toxic
Cc1ncc([N+](=O)[O-])n1CCn1cc(CNc2ccccc2)nn1,Activity,[1],Non-toxic
Cc1ccccc1NCc1cn(CCn2c([N+](=O)[O-])cnc2C)nn1,Activity,[1],Non-toxic
Cc1cccc(OCc2cn(CCn3c([N+](=O)[O-])cnc3C)nn2)c1C,Activity,[1],Non-toxic
Cc1ncc([N+](=O)[O-])n1CCn1cc(COc2cccc3ccccc23)nn1,Activity,[1],Non-toxic
Cc1ncc([N+](=O)[O-])n1CCn1cc(COc2c(C(C)(C)C)cc(C(C)(C)C)cc2C(C)(C)C)nn1,Activity,[1],Non-toxic
Cc1ccccc1OCc1cn(CCn2c([N+](=O)[O-])cnc2C)nn1,Activity,[1],Non-toxic
Cc1ccc(OCc2cn(CCn3c([N+](=O)[O-])cnc3C)nn2)cc1,Activity,[1],Non-toxic
Cc1ncc([N+](=O)[O-])n1CCn1cc(COc2ccccc2C=O)nn1,Activity,[1],Non-toxic
Cc1ncc([N+](=O)[O-])n1CCn1cc(CBr)nn1,Activity,[1],Non-toxic
Cc1ncc([N+](=O)[O-])n1CCn1cc(COc2ccc(Cl)cc2Cl)nn1,Activity,[1],Non-toxic
Cc1ncc([N+](=O)[O-])n1CCn1cc(COc2ccccc2)nn1,Activity,[1],Non-toxic
Cc1ncc([N+](=O)[O-])n1CCn1cc(CNc2ccc(Br)cc2)nn1,Activity,[1],Non-toxic
Cc1ncc([N+](=O)[O-])n1CCn1cc(CNc2cc(Cl)c(Cl)cc2Cl)nn1,Activity,[1],Non-toxic
CCCc1cn(CCn2c([N+](=O)[O-])cnc2C)nn1,Activity,[1],Non-toxic
Cc1ncc([N+](=O)[O-])n1CCn1cc(CNc2cccc(F)c2)nn1,Activity,[1],Non-toxic
Cc1onc(-c2ccccc2)c1C(=O)N[C@@H]1C(=O)N2[C@@H]1SC(C)(C)[C@@H]2C(=O)O [OXACILLIN],MIC,Staphylococcus aureus [8],> 128 µg/mL
same,MIC,Staphylococcus aureus [9],> 128 µg/mL
same,MIC,Staphylococcus aureus [10],32 µg/mL
same,Activity,Staphylococcus aureus [2],11.95 log10CFU/ml
same,MIC,Staphylococcus aureus [11],32 µg/mL
same,MIC,Staphylococcus aureus [12],> 128 µg/mL
same,Activity,Staphylococcus aureus [3],11.2 log10CFU/ml
same,MIC,Staphylococcus aureus [13],> 128 µg/mL
same,MIC,Staphylococcus aureus [14],> 128 µg/mL
same,MIC,Staphylococcus aureus [15],64 µg/mL
same,MIC,Staphylococcus aureus [16],64 µg/mL
same,MIC,Staphylococcus aureus [17],> 128 µg/mL
same,MIC,Staphylococcus aureus [18],> 128 µg/mL
same,MIC,Staphylococcus aureus [19],64 µg/mL
same,MIC,Staphylococcus aureus [20],32 µg/mL
same,MIC,Staphylococcus aureus [21],> 128 µg/mL
same,Activity,Staphylococcus aureus [4],6.05 log10CFU/ml
same,Activity,Staphylococcus aureus [5],8.35 log10CFU/ml
same,MIC,Staphylococcus aureus [22],> 128 µg/mL
same,MIC,Staphylococcus aureus [23],> 128 µg/mL
same,MIC,Staphylococcus aureus [24],> 128 µg/mL
same,MIC,Staphylococcus aureus [25],> 128 µg/mL
same,MIC,Staphylococcus aureus [26],> 128 µg/mL
same,MIC,Staphylococcus aureus [27],128 µg/mL
same,MIC,Staphylococcus aureus [28],> 128 µg/mL
same,Activity,Staphylococcus aureus [6],12.34 log10CFU/ml
same,MIC,Staphylococcus aureus [29],> 128 µg/mL
same,MIC,Staphylococcus aureus [30],64 µg/mL
same,MIC,Staphylococcus aureus [31],16 µg/mL
same,MIC,Staphylococcus aureus [32],32 µg/mL
same,MIC,Staphylococcus aureus [33],> 128 µg/mL
same,MIC,Staphylococcus aureus [34],> 128 µg/mL
same,Activity,Staphylococcus aureus [7],7.62 log10CFU/ml
same,MIC,Staphylococcus aureus [35],> 128 µg/mL
same,MIC,Staphylococcus aureus [36],> 128 µg/mL
same,MIC,Staphylococcus aureus [37],> 128 µg/mL
